Laboratory results taken from ChEMBL document CHEMBL4229369, “Design, synthesis and antitubercular evaluation of benzothiazinones containing a piperidine moiety” (Eur J Med Chem, 2018).
≈ marks a conversion by molar mass, not a printed value.

Tests used:
[1] = tested on: Mycobacterium tuberculosis; assay: Antitubercular activity against Mycobacterium tuberculosis H37Rv ATCC27395 after 7 days by Alamar blue assay; assay type: functional; conditions: 168 h
Method in brief: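 Inoculum grown to late log phase in Middlebrook 7H9 with 0.2% glycerol, 0.05% Tween 80 and 10% ADC, then washed in PBS, filtered through 8 µm to remove clumps and frozen at -80 °C. Twofold compound dilutions in 7H9-ADC-TG with 2 × 10⁵ CFU per well, 37 °C. Alamar blue and Tween 80 added on day 7, read after 16-24 h (ex 530/em 590 nm). MIC is the lowest concentration giving ≥90% fluorescence reduction versus bacterium-only controls.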

[2] = MRT in ICR mouse at 50 mg/kg, po administered as single dose by HPLC analysis; assay type: ADME, organism-based; conditions: in vivo
Method in brief: (§1)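 SPF female ICR mice (20-25 g), fasted overnight, 3 per group; single oral dose 50 mg/kg as suspension in 0.5% CMC. Jugular vein blood at 0.25, 0.5, 1, 2, 4, 6, 8 and 24 h; serum stored at −20 °C, protein removed with acetonitrile, supernatant dried, redissolved in acetonitrile and analysed by HPLC. Parameters derived directly from the experimental data.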

[3] = Tmax in ICR mouse at 50 mg/kg, po administered as single dose by HPLC analysis; assay type: ADME, organism-based; conditions: in vivo; method in brief: as §1
[4] = Cmax in ICR mouse at 50 mg/kg, po administered as single dose by HPLC analysis; assay type: ADME, organism-based; parameters: dose 50 mg/kg, route oral; conditions: in vivo; method in brief: as §1
[5] = Half life in ICR mouse at 50 mg/kg, po administered as single dose by HPLC analysis; assay type: ADME, organism-based; conditions: in vivo; method in brief: as §1
[6] = AUC (0 to infinity) in ICR mouse at 50 mg/kg, po administered as single dose by HPLC analysis; assay type: ADME, organism-based; parameters: dose 50 mg/kg, route oral, time infinity; conditions: in vivo; method in brief: as §1

Row | Structure (SMILES) | MIC90 [1] [µg/mL] | other results
1 | O=c1nc(N2CCN(CC3CCCCC3)CC2)sc2c([N+](=O)[O-])cc(C(F)(F)F)cc12 [MACOZINONE] | < 0.016 | 
2 | CC1CCN(CC2CCN(c3nc(=O)c4cc(C(F)(F)F)cc([N+](=O)[O-])c4s3)CC2)CC1 | 0.488 (≈ 1.04 µM) | 
3 | O=c1nc(N2CCC(CN3CCC(O)CC3)CC2)sc2c([N+](=O)[O-])cc(C(F)(F)F)cc12 | 1.96 (≈ 4.15 µM) | 
4 | CN(C1CCCCC1)C1CCN(c2nc(=O)c3cc(C(F)(F)F)cc([N+](=O)[O-])c3s2)CC1 | 0.973 (≈ 2.07 µM) | 
5 | CC1CCCCN1CC1CCN(c2nc(=O)c3cc(C(F)(F)F)cc([N+](=O)[O-])c3s2)CC1 (stereo unspecified) | 1.92 (≈ 4.08 µM) | 
6 | NNC(=O)c1ccncc1 [ISONIAZID] | 0.037 (≈ 0.27 µM) | 
7 | CCN(CC)CC1CCN(c2nc(=O)c3cc(C(F)(F)F)cc([N+](=O)[O-])c3s2)CC1 | 1.82 (≈ 4.11 µM) | 
8 | O=c1nc(N2CCC(CN3CCCC3)CC2)sc2c([N+](=O)[O-])cc(C(F)(F)F)cc12 | 3.58 (≈ 8.09 µM) | 
9 | CN1CCN(CC2CCN(c3nc(=O)c4cc(C(F)(F)F)cc([N+](=O)[O-])c4s3)CC2)CC1 | 7.84 (≈ 16.6 µM) | 
10 | CO[C@H]1/C=C/O[C@@]2(C)Oc3c(C)c(O)c4c(O)c(c(/C=N/N5CCN(C)CC5)c(O)c4c3C2=O)NC(=O)/C(C)=C\C=C\[C@H](C)[C@H](O)[C@@H](C)[C@@H](O)[C@@H](C)[C@H](OC(C)=O)[C@@H]1C [RIFAMPIN] | 0.084 (≈ 0.102 µM) | 
11 | O=c1nc(N2CCC(CN3CCCCCC3)CC2)sc2c([N+](=O)[O-])cc(C(F)(F)F)cc12 | 1.32 (≈ 2.81 µM) | 
12 | O=c1nc(N2CCC(CN3CCC(C(F)(F)F)CC3)CC2)sc2c([N+](=O)[O-])cc(C(F)(F)F)cc12 | < 0.016 | MRT [2]: 4.26 h; Tmax [3]: 0.25 h; Cmax [4]: 1160 ng/mL; half-life [5]: 3.3 h; AUC(0-inf) [6]: 2490 ng·h/mL
13 | CC1CCCN(CC2CCN(c3nc(=O)c4cc(C(F)(F)F)cc([N+](=O)[O-])c4s3)CC2)C1 (stereo unspecified) | 0.241 (≈ 0.512 µM) | 
14 | O=c1nc(N2CCC(NC3CCCCC3)CC2)sc2c([N+](=O)[O-])cc(C(F)(F)F)cc12 | 0.959 (≈ 2.1 µM) | 
15 | O=c1nc(N2CCC(CN3CCC4(CC3)OCCO4)CC2)sc2c([N+](=O)[O-])cc(C(F)(F)F)cc12 | 3.71 (≈ 7.21 µM) | 
16 | O=c1nc(N2CCC(CN3CCCCC3)CC2)sc2c([N+](=O)[O-])cc(C(F)(F)F)cc12 | 0.481 (≈ 1.05 µM) | 
